LMPTP inh – blocks human LMPTP phosphatase. hit rate 0.22% among 360,000. P24666. recombinant LMPTP-A, OMFP fluorogenic substrate, fluorescence intensity. inhibition, % at 20 µM;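 active = compounds that cut the enzyme signal by at least half of the control window in the single-dose screen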
Target sequence (P24666 whole entry, looked up): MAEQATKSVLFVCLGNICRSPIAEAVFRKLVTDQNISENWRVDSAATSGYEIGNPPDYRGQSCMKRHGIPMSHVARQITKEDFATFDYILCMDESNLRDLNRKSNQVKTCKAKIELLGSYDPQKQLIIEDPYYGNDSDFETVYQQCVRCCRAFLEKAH
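Assay system: LMPTP-A, protein tyrosine phosphatase of low molecular weight / Medium: pH 6.0 Bis-Tris buffer with DTT and Triton X-100 / Schedule: 50 min enzyme reaction at room temperature, protected from light / Measured by: endpoint fluorescence intensity from OMFP dephosphorylation / Read-out basis: % inhibition relative to no-enzyme and uninhibited control wells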
DNMT1 block – DNMT1 (human) enzyme inhibition; P26358; DNMT1 molecular beacon, Hinp1I cleavage, fluorescence; inhibition (reported as % activation of signal), % at 10 µM; hit rate 0.83% among 360,000; AID 588458; in the data active = inhibition above about 50%
Scp-1 inhibitor – Scp-1 (human) phosphatase inhibition | Q9GZU7 | Recombinant Scp1, phosphopeptide, malachite green phosphate absorbance | inhibition, % at 20 µM | hit rate 0.88% among 340,000 | AID 493091;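 active = inhibition above about 50% at 20 µM, limit read from the data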
Target sequence (Q9GZU7 76-261 limits assumed): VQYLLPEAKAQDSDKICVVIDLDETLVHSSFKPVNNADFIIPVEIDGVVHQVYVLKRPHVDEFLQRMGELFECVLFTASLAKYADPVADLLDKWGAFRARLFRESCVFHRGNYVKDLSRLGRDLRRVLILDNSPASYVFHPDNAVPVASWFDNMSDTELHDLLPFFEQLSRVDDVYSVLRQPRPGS
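Assay system: SCP-1 catalytic fragment, aa 76-261 | Buffer or medium: Tris acetate buffer pH 5.5 with MgCl2 and Tween-20 | Compound: One concentration, 20 µM, with 1.0% DMSO | Also added: Phospho 17-mer peptide substrate | Signal: Absorbance at 630 nm | Incubation: 45 min enzyme reaction at room temperature | Measure: % inhibition of SCP-1 phosphate liberation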
STEP inh – blocks human striatal-enriched tyrosine phosphatase; P54829; recombinant STEP, OMFP fluorogenic substrate, fluorescence; inhibition, % at 20 µM; hit rate 0.25% among 360,000; AID 588621;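 active = inhibition at 20 µM, scaled per plate between control wells, above about 37%, limit read from the data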
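Assay system: isolated STEP enzyme / Timing: 20 min at room temperature, dark / Doses: 20 µM, 1% DMSO / Technique: fluorescence intensity, excitation 480 nm, emission 540 nm / Reagent: fluorogenic phosphatase substrate OMFP at 25 µM final / Measure: percent inhibition scaled to no-enzyme and uninhibited-enzyme controls, plate-pattern corrected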
SUMO1-SIM PPI – modulators of human SUMO1-mediated protein-protein interactions | inhibition, % at 20 µM | hit rate 0.33% among 360,000 | P63165 | SUMO1 binding to a labelled peptide, TR-FRET, 1 h; in the data active = inhibition above about 37%
Target sequence (P63165 whole entry, looked up): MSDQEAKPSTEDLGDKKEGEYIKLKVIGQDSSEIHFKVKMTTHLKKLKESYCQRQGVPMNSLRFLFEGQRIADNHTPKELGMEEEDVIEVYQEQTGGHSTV
Scp1 confirm – Scp-1 (human) inhibition, single-dose confirmed; shares compounds with Scp-1 inhibitor; recombinant SCP-1 catalytic domain, phosphate release, malachite green absorbance; inhibition, % at 20 µM; hit rate 61% among 2,500; AID 540281
MG interference – colorimetric interference in Scp-1 counter-screen; Colorimetric interference counterscreen, malachite green absorbance 630 nm; 2,500 tested, under 10 active; shares compounds with Scp-1 inhibitor; apparent inhibition (interference), % at 20 µM;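 also: compounds added after enzyme reaction finished so only phosphate colour detection is probed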
Scp-1 Tm shift – validation of human Scp-1 inhibitors by thermal shift binding; shares compounds with Scp-1 inhibitor; Recombinant SCP1, Sypro Orange thermal shift Tm; thermal shift relative to vanadate control, % at 40 µM; hit rate 25% among 1,500;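 active = substances whose mean melting-temperature shift, as a percentage of the reference inhibitor's shift, reaches about 5.3%, limit read from the data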
Large screens that a line does not name were inactive (follow-up assays come after a bar, where shown). Hits are enriched below; roughly 1.7% of the tested compounds scored in any of these assays.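 The calls were made as follows, unless noted: active = inhibition of at least 30% at 20 µM; inactive = the rest.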

C=C(C)C(=O)N1CC2(CC(c3cccc(NC(=O)/C=C\C=C/C)c3)=NO2)C[C@H]1C(N)=O (some centres undefined)	Scp-1 inhibitor 51.5 | Scp1 confirm 55.0 | MG interference inactive | Scp-1 Tm shift inactive
COc1ccc(N2CC(C(=O)Nc3nc4ccc(F)cc4s3)CC2=O)c(OC)c1 (centres undefined)	none | Scp1 confirm inactive | MG interference inactive
C[C@H]1CN([C@@H](C)CO)C(=O)Cc2cc(NS(=O)(=O)c3cn(C)cn3)ccc2O[C@@H]1CN(C)C(=O)Nc1ccc(F)cc1	Scp-1 inhibitor 73.2 | Scp1 confirm 37.2 | MG interference inactive | Scp-1 Tm shift inactive
Cc1noc(C)c1-c1ccc2nc[nH]c(=O)c2c1	none
Cc1ccc(S(=O)(=O)CCC(=O)OCC(=O)N2CCc3ccccc32)cc1	Scp-1 inhibitor 60 | Scp1 confirm inactive | MG interference inactive
Cc1ccc2nc(/C(C#N)=C\c3ccc(N4CCCCC4)c([N+](=O)[O-])c3)[nH]c2c1	Scp-1 inhibitor 108.5 | Scp1 confirm 77.0 | MG interference inactive | Scp-1 Tm shift 11.9
COC(=O)C(C(=O)OC)c1ccccc1NC(=O)OCc1ccccc1	none (no result: DNMT1 block, Scp-1 inhibitor, STEP inh)
COc1cccc(C=C(C(C)=O)C(=O)c2ccccc2)c1	none (no result: DNMT1 block, Scp-1 inhibitor, STEP inh)
N#C/C(=C\c1ccc(C(=O)O)cc1)c1nc2sc3c(c2c(=O)[nH]1)CCCC3	Scp-1 inhibitor 75.7
CCc1ccc(-n2nnnc2SCC(=O)Nc2ccc(NC(C)=O)cc2)cc1	none
CCc1ccccc1NC(=O)CCS(=O)(=O)c1ccc(OC)cc1	Scp-1 inhibitor 55 | Scp1 confirm 48 | MG interference inactive | Scp-1 Tm shift inactive
NNC(=O)C(=O)Nc1ccc(O)cc1	none
COc1cc(CN(C)C(=O)C2CCN(S(=O)(=O)c3cccs3)CC2)ccc1OC(F)F	none
C[N+](C)(C)CCCN(Cc1ccc2c(c1)OCO2)C(=O)NC1CCCCC1	Scp-1 inhibitor 90.9 | Scp1 confirm 78.9 | MG interference inactive | Scp-1 Tm shift inactive
O=Cc1cc(N=Nc2cccc(C(=O)O)c2)ccc1O	none
Cc1cc(N/N=C/c2ccc(N(C)C)cc2)c2ccccc2n1	none
Cc1csc(NC(=O)CSc2sc3c(O)cc(=O)[nH]c3c2C#N)n1	Scp-1 inhibitor 68.0 | Scp1 confirm 53.2 | MG interference inactive | Scp-1 Tm shift 12.4
Cc1cc(Cl)ccc1C(=O)C1CCCN(C(=O)c2cccc(N3CCCC3=O)c2)C1 (centres undefined)	none
C[C@H](CO)N1C[C@H](C)[C@@H](CN(C)C(=O)Nc2ccccc2)Oc2ccc(NS(=O)(=O)c3cn(C)cn3)cc2C1=O	Scp-1 inhibitor 71.1 | Scp1 confirm inactive | MG interference inactive
CCc1ccc(C(O)c2ncc(-c3ccccc3C(F)(F)F)[nH]2)cc1 (centres undefined)	none (no result: Scp-1 inhibitor)
COc1ccc(S(=O)(=O)N2CCCC2)cc1C(C)C	Scp-1 inhibitor 52.9 | Scp1 confirm inactive | MG interference inactive
COC(=O)[C@H](CC(C)C)N1Cc2cc(OC)cc(OC)c2-c2ccccc2S1(=O)=O	Scp-1 inhibitor 98.2 | Scp1 confirm 50.1 | MG interference inactive | Scp-1 Tm shift inactive
Cc1cc(C)c(S(=O)(=O)c2ccccc2)c(OC(=O)c2c(F)cccc2F)n1	none
O=C1CCC(O)CCN1CCSc1ccccc1 (centres undefined)	none
CN1C(=O)/C(=C2\SC(=S)N(CCCCCC(=O)O)C2=O)c2ccccc21	LMPTP inh 85.1, Scp-1 inhibitor 103.5, STEP inh 98.5 | Scp1 confirm 67.8 | MG interference inactive | Scp-1 Tm shift inactive
CCCN(CC(=O)Nc1cc(Cl)ccc1Cl)C(=O)c1ccccn1	none
C[C@H]1O[C@@H](n2cc(F)c(=O)[nH]c2=O)[C@H](O)[C@@H]1O	none
CC(=O)N1CCc2c(sc(NC(=O)C3CC3)c2-c2nc3ccccc3s2)C1	none
NS(=O)(=O)c1cccc(NC(=O)c2ccc3nc[nH]c3c2)c1	Scp-1 inhibitor 70.0 | Scp1 confirm 66.9 | MG interference inactive | Scp-1 Tm shift inactive
Cc1ccc2nc(SCC(=O)N(CC(C)C)c3c(N)n(Cc4ccccc4)c(=O)[nH]c3=O)[nH]c2c1	Scp-1 inhibitor 88 | Scp1 confirm inactive | MG interference inactive
C=C1CCN(C(CC(C)C)C(=O)OC)S(=O)(=O)c2ccccc21 (centres undefined)	none
Cc1ccc(N2CC(C(=O)Nc3nnc(SCCC4OCCO4)s3)CC2=O)cc1 (centres undefined)	none | Scp1 confirm inactive | MG interference inactive
O=C(O)c1cc(N2C(=O)C=CC2=O)cc(N2C(=O)C=CC2=O)c1	DNMT1 block 82, Scp-1 inhibitor 82, SUMO1-SIM PPI 50 | Scp1 confirm 50 | MG interference inactive | Scp-1 Tm shift inactive
CCCCn1cnc2c(c(-c3ccccc3)c(-c3ccccc3)n2Cc2ccco2)c1=N	none
Cc1ccc(C(=O)Nc2nnc(CC(=O)N/N=C/c3ccncc3)s2)cc1	none
Cn1c(Nc2ccc(Cl)cc2F)nc2cc(-c3ccccc3)sc2c1=O	none (no result: Scp-1 inhibitor)
CCOc1ccc(NC(=O)CSc2ccccc2N)cc1	none
COc1ccc(Cl)cc1C(=O)NNC(=O)c1ccncc1	none
COc1cc(OC)cc(C2=Cc3ccccc3C(CC(C)=O)N2c2ccc(C#CC3(N)CCCCC3)cc2)c1 (centres undefined)	none (no result: DNMT1 block, Scp-1 inhibitor, STEP inh)
CC1(C(=O)NS(=O)(=O)c2cccc(F)c2)CCN1C(=O)Cc1cccc2ccccc12 (centres undefined)	none (no result: Scp-1 inhibitor)
O=c1c2ccccc2oc2nc(-c3ccco3)n(Cc3ccccc3)c(=O)c12	Scp-1 inhibitor 50.1 | Scp1 confirm 55.7 | MG interference inactive | Scp-1 Tm shift inactive
O=C(O)c1ccc(CSc2nc3ccc(NC(=O)c4ccccc4C(=O)O)cc3s2)cc1	Scp-1 inhibitor 58 | Scp1 confirm 43 | MG interference inactive | Scp-1 Tm shift inactive
C=CCOc1ccc(/C=C\c2nc(O)c([N+](=O)[O-])c(=O)[nH]2)cc1OCC	Scp-1 inhibitor 98.7 | Scp1 confirm 44.9 | MG interference inactive | Scp-1 Tm shift inactive
C=CCNC(=O)c1ccc(C2SCC(=O)N2Cc2ccco2)cc1 (centres undefined)	Scp-1 inhibitor 68.8 | Scp1 confirm 52.8 | MG interference inactive | Scp-1 Tm shift inactive
